Results taken from ChEMBL document CHEMBL1123133, “1H-2-Benzopyran-1-one derivatives, microbial products with pharmacological activity. Conversion into orally active derivatives with antiinflammatory and antiulcer activities” (J Med Chem, 1985).

Assays:
Rattus norvegicus [1] = assay: Concentration 5b detected in blood of rat 1 hr after an oral dose of 200 mg/kg of the compound; type: ADME, organism-based; set-up: dose 200 mg/kg, route oral; details: in vivo
Outline: (§1)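 Male Wistar rats (120–160 g), 5–7 per group, fasted 24 h, given 200 mg/kg orally as aqueous HCl salt formulation (drug/glycerin/HCO-60 1/12/0.05 by weight). Jugular blood taken under ether at 1 or 3 h into citric acid; plasma deproteinized with ethanol (acetone for 5d) and analysed by C18 HPLC at 254 nm. Values recovery-corrected, mean of 6–7 rats.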

Rattus norvegicus [2] = assay: Concentration 5b detected in blood of rat 3 hr after an oral dose of 200 mg/kg of the compound; type: ADME, organism-based; set-up: dose 200 mg/kg, route oral; details: in vivo; outline: as §1
Rattus norvegicus [3] = assay: Gastroprotective activity as % protection against stress ulcers in 5 rats after an intraperitoneal dose of 25 mg/kg; type: functional
Outline: (§2)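 Stress ulcer by restraint and water immersion: male Wistar rats (160–180 g), fasted 24 h, given test compound po or ip as HCl salt in aqueous glycerin/HCO-60 formulation (1/12/0.05 by weight). Vehicle-only controls. After 1 h, restrained in net cage and immersed in 21 °C water for 6 h. Percent ulcer inhibition calculated; five rats per dose.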

[4] = Solubility in phosphate buffer, tested as a HCl salt; type: physicochemical
Outline: (§3)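 HCl salts suspended in excess in water or 10 mM phosphate buffer pH 7.5, sonicated 10 min at 20 °C to saturation, centrifuged; supernatant quantified by HPLC.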

Rattus norvegicus [5] = assay: Gastroprotective activity as % protection against stress ulcers in 5 rats after an oral dose of 12.5 mg/kg; type: functional; outline: as §2
Rattus norvegicus [6] = assay: Gastroprotective activity as % protection against stress ulcers in 5 rats after an oral dose of 25 mg/kg; type: functional; outline: as §2
Rattus norvegicus [7] = assay: Antiinflammatory activity evaluated as Minimum effective oral dose that inhibits dextran paw edema in rat; type: functional
Cavia porcellus = assay: Antiinflammatory activity evaluated as Minimum effective oral dose that inhibits dextran UV erythema in guinea pig; type: functional
[8] = Acute toxicity evaluated as oral lethal dose in rat; type: organism-based; details: in vivo
Outline: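 Oral dosing of male Wistar rats (120-140 g), given as HCl salt; LD50 derived from mortality over 7 days.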

Rattus norvegicus [9] = assay: Gastroprotective activity as % protection against stress ulcers in 5 rats after an intraperitoneal dose of 12.5 mg/kg; type: functional; outline: as §2
[10] = Solubility in water, tested as a HCl salt; type: physicochemical; details: read-out: S; outline: as §3
Rattus norvegicus [11] = assay: Antiinflammatory activity evaluated as Minimum effective oral dose that inhibits adjuvant arthritis in rats; type: functional
Outline: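 Adjuvant arthritis: male Sprague-Dawley rats (180–200 g), 8–10 per group, injected in right hind paw with Mycobacterium butyricum powder in corn oil (0.6 mg/0.1 mL). Oral dosing started 1 h after adjuvant, then daily for 18 days; observed 28 days. Minimum effective dose recorded.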

Rattus norvegicus [12] = assay: Gastroprotective activity as % protection against stress ulcers in 5 rats after an oral dose of 50 mg/kg; type: functional; outline: as §2
Rattus norvegicus [13] = assay: Gastroprotective activity as % protection against stress ulcers in 5 rats after an intraperitoneal dose of 50 mg/kg; type: functional; outline: as §2
[14] = Lipid solubility measured as chloroform-water partition coefficient; type: physicochemical
Outline: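 Partition between chloroform and 10 mM phosphate buffer pH 7.5 (1:1 volume); drug at 1 mg/mL initially in aqueous phase, shaken 20 min at 20 °C, centrifuged, both phases quantified by HPLC. HCl salts used.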

Rattus norvegicus [15] = assay: Antiinflammatory activity evaluated as Minimum effective oral dose that inhibits carrageenan paw edema in rat; type: functional
Rattus norvegicus [16] = assay: Gastroprotective activity as % protection against stress ulcers in 5 rats after an oral dose of 100 mg/kg; type: functional; outline: as §2
Rattus norvegicus [17] = assay: Antiinflammatory activity evaluated as Minimum effective oral dose that inhibits bradykinin paw edema in rat; type: functional
Rattus norvegicus [18] = assay: % recovery of the compound, compound 1 and compound 6a from whole blood of 7 wistar rats after an oral dose of the compound; type: ADME, organism-based; details: in vivo
Rattus norvegicus [19] = assay: Concentration 6f detected in blood of rat 3 hr after an oral dose of 200 mg/kg; ND is Not Detected; type: ADME, organism-based; set-up: dose 200 mg/kg, route oral; details: in vivo; outline: as §1
Rattus norvegicus [20] = assay: Concentration 1 detected in blood of rat 3 hr after an oral dose of 200 mg/kg; ND is Not Detected; type: ADME, organism-based; set-up: dose 200 mg/kg, route oral; details: in vivo; outline: as §1
Rattus norvegicus [21] = assay: Concentration 1 detected in blood of rat 1 hr after an oral dose of 200 mg/kg; ND is Not Detected; type: ADME, organism-based; set-up: dose 200 mg/kg, route oral; details: in vivo; outline: as §1
Rattus norvegicus [22] = assay: Concentration 6f detected in blood of rat 1 hr after an oral dose of 200 mg/kg; ND is Not Detected; type: ADME, organism-based; set-up: dose 200 mg/kg, route oral; details: in vivo; outline: as §1
Rattus norvegicus [23] = assay: Concentration 5f detected in blood of rat 1 hr after an oral dose of 200 mg/kg of the compound; ND is Not Detected; type: ADME, organism-based; set-up: dose 200 mg/kg, route oral; details: in vivo; outline: as §1
Rattus norvegicus [24] = assay: Concentration 5f detected in blood of rat 3 hr after an oral dose of 200 mg/kg; ND is Not Detected; type: ADME, organism-based; set-up: dose 200 mg/kg, route oral; details: in vivo; outline: as §1
Rattus norvegicus [25] = assay: Concentration 6d detected in blood of rat 3 hr after an oral dose of 200 mg/kg of the compound; type: ADME, organism-based; set-up: dose 200 mg/kg, route oral; details: in vivo; outline: as §1
Rattus norvegicus [26] = assay: Concentration 5d detected in blood of rat 3 hr after an oral dose of 200 mg/kg of the compound; type: ADME, organism-based; set-up: dose 200 mg/kg, route oral; details: in vivo; outline: as §1
Rattus norvegicus [27] = assay: Concentration 1 detected in blood of rat 3 hr after an oral dose of 200 mg/kg; ND is Not Detected.; type: ADME, organism-based; set-up: dose 200 mg/kg, route oral; details: in vivo; outline: as §1
Rattus norvegicus [28] = assay: Concentration 5d detected in blood of rat 1 hr after an oral dose of 200 mg/kg of the compound; type: ADME, organism-based; set-up: dose 200 mg/kg, route oral; details: in vivo; outline: as §1
Rattus norvegicus [29] = assay: Concentration 6d detected in blood of rat 1 hr after an oral dose of 200 mg/kg of the compound; type: ADME, organism-based; set-up: dose 200 mg/kg, route oral; details: in vivo; outline: as §1
Rattus norvegicus [30] = assay: Concentration 5c detected in blood of rat 3 hr after an oral dose of 200 mg/kg of the compound; type: ADME, organism-based; set-up: dose 200 mg/kg, route oral; details: in vivo
Outline: (§4)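 Male Wistar rats (120–160 g, 5–7 per group) fasted 24 h, then given 200 mg/kg orally as the HCl salt in a glycerin/HCO-60 formulation (drug/glycerin/HCO-60 1/12/0.05 by weight) in aqueous solution. At 1 or 3 h, jugular blood was citrated and plasma was ethanol-deproteinized, then analysed by reverse-phase HPLC at 254 nm. Values were recovery-corrected from blood spiked at 50 μg/mL and are means of 6–7 rats.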

Rattus norvegicus [31] = assay: Concentration 6c detected in blood of rat 1 hr after an oral dose of 200 mg/kg of the compound; type: ADME, organism-based; set-up: dose 200 mg/kg, route oral; details: in vivo; outline: as §4
Rattus norvegicus [32] = assay: Concentration 6c detected in blood of rat 3 hr after an oral dose of 200 mg/kg of the compound; type: ADME, organism-based; set-up: dose 200 mg/kg, route oral; details: in vivo; outline: as §4
Rattus norvegicus [33] = assay: Concentration 5c detected in blood of rat 1 hr after an oral dose of 200 mg/kg of the compound; type: ADME, organism-based; set-up: dose 200 mg/kg, route oral; details: in vivo; outline: as §4

SMILES	P [14]	Protection (Rattus norvegicus [3]) [%]	solubility [4] [µg/mL]	Protection (Rattus norvegicus [5]) [%]	Protection (Rattus norvegicus [6]) [%]	ED50 (Rattus norvegicus [7]) [mg/kg]	ED50 (Cavia porcellus) [mg/kg]	LD50 [8] [mg/kg]	Protection (Rattus norvegicus [9]) [%]	solubility [10] [µg/mL]	EDmin (Rattus norvegicus [11]) [mg/kg]	Protection (Rattus norvegicus [12]) [%]	Protection (Rattus norvegicus [13]) [%]	ED50 (Rattus norvegicus [15]) [mg/kg]	Protection (Rattus norvegicus [16]) [%]	ED50 (Rattus norvegicus [17]) [mg/kg]	Recovery (Rattus norvegicus [18]) [%]	further results
CCNC1CC(=O)OC1C(O)C(=O)NC(CC(C)C)C1Cc2cccc(O)c2C(=O)O1 (configuration not stated)	43	76	11000	33	56	47	13	1250	66	> 100000	20	78	100	> 200	89	182	20	Concentration (Rattus norvegicus [1]): 17500 ng/mL; Concentration (Rattus norvegicus [2]): 8300 ng/mL
Cn1cnc2c1c(=O)[nH]c(=O)n2C [THEOBROMINE]	0.1	–	–	–	–	–	–	–	–	–	–	–	–	–	–	–	–	–
CCCNC1CC(=O)OC1C(O)C(=O)NC(CC(C)C)C1Cc2cccc(O)c2C(=O)O1 (configuration not stated)	260	66	1600	17	78	43	12	1080	44	> 100000	15	94	89	124	100	69	40	Concentration (Rattus norvegicus [30]): 3400 ng/mL; Concentration (Rattus norvegicus [31]): 6400 ng/mL; Concentration (Rattus norvegicus [32]): 3400 ng/mL; Concentration (Rattus norvegicus [33]): 14200 ng/mL

The next lines start with results.

P [14]	SMILES	Protection (Rattus norvegicus [3]) [%]	solubility [4] [µg/mL]	Protection (Rattus norvegicus [5]) [%]	Protection (Rattus norvegicus [6]) [%]	ED50 (Rattus norvegicus [7]) [mg/kg]	ED50 (Cavia porcellus) [mg/kg]	LD50 [8] [mg/kg]	Protection (Rattus norvegicus [9]) [%]	solubility [10] [µg/mL]	EDmin (Rattus norvegicus [11]) [mg/kg]	Protection (Rattus norvegicus [12]) [%]	Protection (Rattus norvegicus [13]) [%]	ED50 (Rattus norvegicus [15]) [mg/kg]	Protection (Rattus norvegicus [16]) [%]	ED50 (Rattus norvegicus [17]) [mg/kg]	Recovery (Rattus norvegicus [18]) [%]	further results
3000	CCCCCCNC1CC(=O)OC1C(O)C(=O)NC(CC(C)C)C1Cc2cccc(O)c2C(=O)O1 (configuration not stated)	17	5	–	11	–	–	–	–	1600	–	44	11	–	44	–	80	Concentration (Rattus norvegicus [19]): Not detected; Concentration (Rattus norvegicus [20]): Not detected; Concentration (Rattus norvegicus [21]): Not detected; Concentration (Rattus norvegicus [22]): Not detected; Concentration (Rattus norvegicus [23]): Not detected; Concentration (Rattus norvegicus [24]): Not detected
1700	CCCCNC1CC(=O)OC1C(O)C(=O)NC(CC(C)C)C1Cc2cccc(O)c2C(=O)O1 (configuration not stated)	44	370	17	33	–	–	–	–	100000	–	66	89	–	89	–	30	Concentration (Rattus norvegicus [25]): 1800 ng/mL; Concentration (Rattus norvegicus [26]): 2300 ng/mL; Concentration (Rattus norvegicus [27]): Not detected; Concentration (Rattus norvegicus [28]): 2300 ng/mL; Concentration (Rattus norvegicus [29]): 2000 ng/mL
< 0.03	CNCC(=O)O [SARCOSINE]	–	–	–	–	–	–	–	–	–	–	–	–	–	–	–	–	–
